# Assay results collected from several papers.
# Compare with care: the assays were run in different laboratories.
# Target: Cytoplasmic tyrosine-protein kinase BMX (BMX, Homo sapiens, UniProt P51813)
# Residues used in one study (P51813 1-675): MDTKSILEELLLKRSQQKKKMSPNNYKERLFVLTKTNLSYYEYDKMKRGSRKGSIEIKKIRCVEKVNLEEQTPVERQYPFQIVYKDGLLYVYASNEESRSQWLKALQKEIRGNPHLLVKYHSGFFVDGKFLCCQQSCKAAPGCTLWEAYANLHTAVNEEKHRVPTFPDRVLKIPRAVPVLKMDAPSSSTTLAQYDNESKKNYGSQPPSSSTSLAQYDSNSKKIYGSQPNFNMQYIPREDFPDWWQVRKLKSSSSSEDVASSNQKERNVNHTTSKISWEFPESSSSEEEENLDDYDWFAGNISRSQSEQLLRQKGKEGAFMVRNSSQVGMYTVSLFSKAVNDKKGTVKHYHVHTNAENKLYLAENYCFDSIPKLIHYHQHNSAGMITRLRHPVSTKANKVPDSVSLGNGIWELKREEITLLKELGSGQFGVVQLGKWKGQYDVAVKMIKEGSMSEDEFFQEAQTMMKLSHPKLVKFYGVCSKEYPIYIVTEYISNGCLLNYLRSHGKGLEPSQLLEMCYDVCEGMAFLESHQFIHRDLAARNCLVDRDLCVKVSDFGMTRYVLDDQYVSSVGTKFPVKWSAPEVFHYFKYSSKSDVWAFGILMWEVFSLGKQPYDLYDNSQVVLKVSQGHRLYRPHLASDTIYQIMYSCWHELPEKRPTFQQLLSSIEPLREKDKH
Structure (SMILES),assay,conditions,measurement,value
Cn1c2c(c3ccc(Cl)c(Cl)c31)C(C#N)C1(CCOCC1)NC2=O (stereo not drawn),"thermal stability, DSF",10 µM,ΔTm,-0.3 °C
CCCS(=O)(=O)Nc1ccc(F)c(C(=O)c2c[nH]c3ncc(-c4ccc(Cl)cc4)cc23)c1F,"enzyme activity, inhibitor",1 µM,inhibition,< 20%
FC(F)(F)c1ccc(/C=C/c2nc(COc3ccc(CCCCn4ccnn4)cc3)co2)cc1,"enzyme activity, inhibitor",0.5 µM,remaining activity,99%
Cn1cncc1C1=CN(c2ncnc3[nH]cnc23)CCS1,"enzyme activity, inhibitor, radiometric",2 µM,inhibition,40%
FC(F)(F)c1ccc2c(c1)nc(-c1cccnc1)n2C1CC1,"cell-free assay, competition with immobilised ligand",1 µM,remaining binding,100%
O=C1c2ccccc2-c2n[nH]c3cccc1c23,"enzyme activity, inhibitor",0.5 µM,activity vs control,90.8%
CN(C)C1CCN(CC#Cc2nn(C3CCCC3)c3nc(NCc4ccccc4)ncc23)C1 (stereo not drawn),"enzyme activity, inhibitor, FRET",0.1 µM,inhibition,11%
Cn1c2c(c3ccc(Cl)c(Cl)c31)C(C#N)C1(CCCC1)NC2=O (stereo not drawn),"thermal stability, DSF",10 µM,ΔTm,0 °C
Oc1ccc(-c2nc(-c3ccncc3)c(-c3ccc(F)cc3)[nH]2)cc1,cell-free assay,0.5 µM,remaining signal,93.9%
c1nc2c(Nc3ccc4c(c3)OCCO4)nc(Nc3ccc4c(c3)OCCO4)nc2[nH]1,"enzyme activity, inhibitor",10 µM,activity vs control,9.7%
CS(=O)(=O)c1cc(C2(NC(=O)c3cncc4c3cnn4-c3ccc(F)cc3)CC2)ccn1,"cell-free assay, competition with immobilised ligand",1 µM,remaining binding,100%
Cc1cc(NC(=O)c2cccc3cc(-c4cccc5[nH]nc(N)c45)ccc23)ccc1F,"enzyme activity, inhibitor",0.1 µM,activity vs control,108%
Cn1c2c(Cl)c(Cl)ccc2c2cn[nH]c(=O)c21,"thermal stability, DSF",10 µM,ΔTm,0.4 °C
COc1cc2c(N3CCN(C(=O)Nc4ccc(OC(C)C)cc4)CC3)ncnc2cc1OCCCN1CCCCC1,cell-free assay,0.5 µM,remaining signal,109%
CCOC(=O)c1cc2cc(-c3cc(C(=O)NCc4ccc(C(=O)O)cc4)nn3C)ccc2[nH]1,"cell-free assay, competition with immobilised ligand",0.1 µM,remaining binding,82%
Cn1c2c(c3ccc(Cl)c(Cl)c31)C(C#N)C1(CCNCC1)NC2=O (racemic),"thermal stability, DSF",10 µM,ΔTm,-0.3 °C
Cn1cc(Cl)c2c(Oc3c(F)cc(Nc4cc(Cl)nc(N)n4)cc3F)ccnc21,"cell-free assay, competition with immobilised ligand",0.1 µM,remaining binding,97%
O=C1Nc2ccc(Cl)cc2C1=Cc1cc(Cl)c(O)c(Cl)c1,cell-free assay,0.5 µM,remaining signal,94.8%
Cc1ccc(Nc2nccc(N(C)c3ccc4c(C)n(C)nc4c3)n2)cc1S(N)(=O)=O,"enzyme activity, inhibitor",10 µM,inhibition,70%
Cc1nccc(COC(=O)N2C[C@@H]3[C@@H](CNC(=O)c4ccc5[nH]nnc5c4)[C@@H]3C2)n1,"cell-free assay, competition with immobilised ligand",1 µM,remaining binding,88%
CNC(=O)c1cc(Oc2ccc(NC(=O)Nc3ccc(Cl)c(C(F)(F)F)c3)cc2)ccn1,"enzyme activity, inhibitor",10 µM,inhibition,9%
Cn1c2c(c3ccc(Cl)c(Cl)c31)C(C#N)C1(CCCCC1)NC2=O (racemic),"thermal stability, DSF",10 µM,ΔTm,0.1 °C
COc1cc2nccc(Oc3ccc(NC(=S)NC(=O)c4ccccc4C)cc3)c2cc1OC,"enzyme activity, inhibitor",0.5 µM,remaining activity,30.6%
CCN(CC)CCNC(=O)c1c(C)[nH]c(/C=C2\C(=O)Nc3ccc(F)cc32)c1C,"enzyme activity, inhibitor",0.3 µM,inhibition,-1%
CC(=O)N1CCC(c2ccc(C(=O)NC(=N)N)cc2C(F)(F)F)CC1,"cell-free assay, competition with immobilised ligand",1 µM,remaining binding,100%
CNc1cccc2cc(C(=O)Nc3ccc(C(=O)O)cc3)c(=O)[nH]c12,"enzyme activity, inhibitor",10 µM,inhibition,9.1%
O=C(Nc1cccnn1)N1CCC(=Cc2cccc(Oc3ccc(C(F)(F)F)cn3)c2)CC1,"cell-free assay, competition with immobilised ligand",1 µM,remaining binding,71%
CNc1cc2c(Nc3cccc(Br)c3)ncnc2cn1,"enzyme activity, inhibitor",0.5 µM,remaining activity,93.9%
COc1cc2nccc(Oc3ccc(NC(=O)c4c5n(n(-c6ccc(F)cc6)c4=O)CCCC5)cc3)c2cc1OC,"enzyme activity, inhibitor",0.1 µM,inhibition,22%
COc1cc2ncnc(Nc3ccc(Oc4ccccc4)cc3C)c2cc1OC,"enzyme activity, inhibitor",1 µM,inhibition,35%
N#CCCc1ccc2c(c1)-c1[nH]c3ccc([N+](=O)[O-])cc3c1CC(=O)N2,cell-free assay,0.5 µM,remaining signal,99.5%
CC(=O)C1=C(C)N(c2cccc(C(F)(F)F)c2)C(=O)N[C@@H]1c1ccc(C#N)nc1,"cell-free assay, competition with immobilised ligand",1 µM,remaining binding,97.4%
Cc1ccc(C(=O)NCc2ccsc2)cc1C#Cc1cn(C(C)C)c2ncnc(N)c12,"enzyme activity, inhibitor",1 µM,activity vs control,2%
